Reference: ChEMBL document CHEMBL4513216, “Probing the Open Global Health Chemical Diversity Library for Multistage-Active Starting Points for Next-Generation Antimalarials” (ACS Infect Dis, 2020)

Assay: Toxicity liver stage against HepG2, at 10uM
Assay type: cell-based
Parameters: test concentration 10 uM, cell line HepG2-A16-CD81EGFP
Details: human, HepG2-A16-CD81EGFP cells; read-out: INHIBITION
Procedure, shortened: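 Uninfected HepG2-A16-CD81EGFP cells, 3 × 10^3 per well, 1536-well, plated on prespotted compound at 10 μM final, parasite-free screening media added to match infected plates; puromycin 10 μM positive, DMSO 0.5% negative; run in parallel with 48 h PbLuc assay at 37 °C, 5% CO2; viability by CellTiter-Glo luminescence, normalized to controls.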

Compound	cytotoxicity at 10 µM [%]
Cc1ccc(C(=O)Nc2ccccc2F)n1C	0.339
CC(=O)NC[C@H]1C[C@@H]2CCN1C[C@@H]2c1cc(-c2cccs2)nn1C	-7.99
CC(=O)N1N=C(c2ccccc2)OC1C(=O)NCCc1ccc(C)cc1 (configuration not stated)	0.0915
O=C(c1cc(=O)c(OCc2ccccc2F)co1)N1CCCC1	-0.321
Cc1ccc(S(=O)(=O)Nc2cnn(C3CCOCC3)c2)cc1C	13.5
Cn1ccc(C(=O)N2CCCCC23CC(=O)N(Cc2ccccc2)C3)n1 (configuration not stated)	3.64
O=C(C1CCSCC1)N1CCC2(CC1)COC(COCC1CC1)C2 (configuration not stated)	2.56
Cc1nc(N2CCOCC2)nc2c1COCC21CCN(CC(C)C)C1 (configuration not stated)	-128
CN(C)C(=O)c1n[nH]c2c1CCN(Cc1nccs1)C2	-139
O=C(Cc1cccs1)N1C[C@@H]2COC[C@]2(COc2cccnc2)C1	-21.1
CCCc1nnsc1C(=O)N1CCCC1(C)C(=O)N1CCOCC1 (configuration not stated)	12
CNc1ncc(CN(C)C2CCN(C(C)C)CC2)cn1	-3.14
CN(C)Cc1cnn(-c2ccccc2C(=O)N(C)Cc2ccccc2)c1	-6.54
Cc1ccc(S(=O)(=O)Nc2ccc(N3CCOCC3)cn2)cc1	3.92
Cc1ccc(C)c(C(O)Cn2cc(Cl)c(=O)[nH]c2=O)c1 (configuration not stated)	-6.81
CCCn1nc(C(=O)NC2(c3ccc(Cl)cc3)CCCC2)ccc1=O	9.46
COC(C)c1cccc(NCc2cccc(O)c2)c1 (configuration not stated)	-0.334
COc1ccccc1C(C)(C)NC(=O)c1cc(NC(C)=O)ccc1F	-137
CCC(C)(CC(=O)OC)NCc1nc(C)no1 (configuration not stated)	-5.69
CCC(CC)(CNC(=O)OC(C)(C)C)NC(=O)C1CCOCC1	1.85
CCOCCCC(=O)Nc1[nH]nc(-c2ccncc2)c1C	7.98

Compound	cytotoxicity at 10 µM [%]
CCCNC1(c2ccc(Cl)cc2)CCOCC1	-0.0529
CN(CCCNC(=O)c1ccccc1OCC(N)=O)CC(F)(F)F	-7.53
COc1ccc(C)cc1CC(=O)Nc1cc(C)n[nH]1	0.503
O=C(CNC(=O)C1CCCC1)NCc1cnn(-c2ccc(F)cc2F)c1	8.21
O=C(NCC(O)c1ccc(F)cc1F)c1cccc(F)c1 (configuration not stated)	7.43
NC(=O)N1CCCN(CC(=O)NCCc2c(F)cccc2F)CC1	-5.15
O=C(NCC(F)(F)F)C1CCCN(Cc2ccno2)C1 (configuration not stated)	-4.13
CC(C)(C(=O)NCc1ccc(C#N)cc1)n1cc(Br)cn1	12.4
NC(=O)C1CCN(C(=O)CCCc2ccc(Cl)c(Cl)c2)CC1	5.34
CC(C)(C)c1nccc(N2CCN(C3CCS(=O)(=O)C3)CC2)n1 (configuration not stated)	1.05
COc1cccc(CN(C(=O)NC2CC2)C2CCC(O)CC2)c1 (configuration not stated)	6.8
CN(C(=O)Nc1cccc(C#N)c1)C1CCN(c2ccccn2)CC1	1.66
CN(CCOc1cccc(Cl)c1)Cc1nnc(C(C)(C)C)o1	8.65
Brc1ccc(NCc2ccc(Cn3ccnc3)cc2)nc1	21.8
Cn1ccnc1COc1ccc(CSc2nncn2C2CC2)cc1	3.67
COc1cccc(N2CCC(CNC(=O)NCc3ccco3)C2)c1 (configuration not stated)	-127
COc1cccc(N2CCC(CNC(=O)N(C)Cc3ccco3)C2)c1 (configuration not stated)	-130
O=C1C(Sc2nc(=O)ccn2C2CC2)CCN1c1ccccc1 (configuration not stated)	1.27
O=C(Nc1ccc(-n2cncn2)c(F)c1)C1CCN(C(=O)C2CC2)CC1	-2.83
COCC(=O)N(C)Cc1ccc(OCc2cccs2)cc1	1.73
Cc1c(C(=O)NCC(C)(C)S(C)(=O)=O)cccc1-c1ccccn1	2.07

Compound	cytotoxicity at 10 µM [%]
Cc1csc(CNC(=O)Nc2ccc3c(c2)OCO3)n1	-15.7
NC(=O)CN(C(=O)c1cccc(C(F)(F)F)c1)C1CCCC1	-0.296
O=C(Nc1nccs1)N1CCCC(N2CCNC2=O)C1 (configuration not stated)	-20.7
CC(C)S(=O)(=O)NCC1CCCN(C(=O)c2ccc3c(c2)CCC3)C1 (configuration not stated)	-14.7
CC(C)c1cc(C(=O)NCCn2nnc3ccccc32)no1	-1.95
NC(=O)CN1CCC(C(=O)NCCc2nc(-c3ccccc3)cs2)CC1	-7.85
O=C(Cc1ccc2c(c1)OCO2)N[C@@H]1CCNC[C@H]1O	0.635
O=C(O)CSc1nnc(-c2ccn[nH]2)n1-c1ccccc1Cl	0.276
CCCS(=O)(=O)c1ncc(CN2CCC(C)CC2)n1CC1CCCO1 (configuration not stated)	-5.12
O=C(C1CNCCO1)N1CCC(c2cc(N3CCCC3)ncn2)CC1 (configuration not stated)	6.15
CO[C@H]1CNC[C@@H]1NC(=O)c1cc(C)nc2c(C)c(C)ccc12	0.936
COCCN1CCCC2(CCN(c3nccnc3N(C)C)C2)C1=O (configuration not stated)	-0.525
Cc1cc(N2CCOC(C(F)(F)F)C2)nc(-c2ccccc2O)n1 (configuration not stated)	-0.238
O=C(NCc1nc[nH]n1)c1cc(COc2cccc(C(F)(F)F)c2)[nH]n1	-3.26
O=C(NCCc1csc(-c2ncccn2)n1)c1cnn2c1CCCC2	-3.88
COc1cccc2c1OCC(CNC(=O)CSc1ccccn1)C2 (configuration not stated)	-135
CN1CCc2[nH]cnc2C12CCN(C(=O)c1noc3c1CCCC3)CC2	8.71
CC(COc1ccccc1)NCc1nc(-c2cccnc2)no1 (configuration not stated)	-14.1
NC(=O)c1cc(C2CCCN(C(=O)CCc3ccncc3)C2)n[nH]1 (configuration not stated)	-8.99
Cc1ccccc1CNC(=O)CN1CCCC(Cc2nccn2C)C1 (configuration not stated)	-15.4
COc1cccc(COCC(=O)N2CCCCCC2)c1	-3.48

Compound	cytotoxicity at 10 µM [%]
Cc1ccc(CC(=O)N2CCN(CC(C)O)CC2)cn1 (configuration not stated)	-2.37
Cc1ccccc1C1CCCN1Cc1nc2c(cnn2C)c(=O)[nH]1 (configuration not stated)	-12
c1cncc(-c2noc(CN3CCCC(Cn4cncn4)C3)n2)c1 (configuration not stated)	-2.18
Cn1c(NCC(O)c2ccc(F)c(F)c2)c(C#N)c(=O)n(C)c1=O (configuration not stated)	-19.9
O=C(CCCc1nnc(-c2ccccc2)o1)N1CCN(C2CC2)CC1	-12
CNC(=O)CN1CCC(NC(=O)Cc2ccc3c(c2)OCCO3)CC1	-18.3
Cc1cccc(C)c1OCC(=O)N1CCOCC1c1ncon1 (configuration not stated)	-17
CC(c1nc(C2CC2)no1)N1CCN(Cc2nnc(C3CC3)o2)CC1 (configuration not stated)	7.7
CC(C)C(=O)NCc1ccc(N(C)C)cc1	-18.1
CC(C)c1nc(CN2CCN(Cc3ccccn3)CC2)cs1	-4.41
CNS(=O)(=O)c1cccc(CNC(=O)NCC2CCOC2)c1 (configuration not stated)	-9.97
CCCc1cc(C(=O)NCCn2nc3ccccn3c2=O)[nH]n1	-3.56
CCOc1cccc(NS(=O)(=O)c2cc(C(=O)O)cs2)c1	-4.41
CC(C)N(C)[C@@H]1CCN(c2ncccn2)[C@H]1Cc1ccncc1	-3.42
CN(C)C(=O)NCc1nnn2c1CN(CC1CCOCC1)CCC2	-128
NCC1(c2cccc(Br)c2)CCOCC1	-8.45
CC(C)N(C)Cc1nnn2c1CN(Cc1cccnc1)CCC2	11.3
O=c1c(=CS(=O)(=O)Nc2ccc(Cl)cc2)[nH]c(=O)n2cccc12	-7.67
CC(=O)c1ccc(C(=O)N2C[C@H]3CC[C@@H](C2)N(Cc2ccccc2)C3)s1	-13.3
